In data set [1] the target is Tubulin (Homo sapiens) (UniProt P68371+Q9H4B7+P0DPH7+P68366+Q13509+Q71U36+P04350+Q3ZCM7+P07437+P68363+Q9BQE3+Q6PEY2+Q13885+Q9BVA1+Q9BUF5). Put plainly: Inhibition of tubulin polymerization in human HeLa cells assessed as disruption of microtubule network organization measured after 24 hrs by DAPI staining based immunofluorescence method. The class given is cell-based. Particulars: dose 0.1-0.5 µM. The method in brief:
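HeLa cells in six-well plates were treated 24 h. Fixed in 4% paraformaldehyde (37 °C, 15 min), permeabilised with 0.5% Triton X-100 and blocked with 10% goat serum. Incubated with α-tubulin primary antibody overnight, then fluorescent secondary antibody 1 h, with DAPI for nuclei. Imaged by confocal microscopy.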

A short description of data set [2]: Toxicity in BALB/c nude mouse transfected with human HeLa cells assessed as liver damage at 15 mg/kg/day, iv for 21 days by H&E staining based immunohistochemistry. Format: organism-based. The note with it: in vivo, 504 h, time 21 day. The gist of the method:
(§1)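 After 3 weeks of daily iv dosing of HeLa-xenografted nude mice, organs were taken from one mouse per group. Fixed in 4% paraformaldehyde, paraffin-embedded and sectioned. Stained with Harris hematoxylin and eosin-phloxine, then examined microscopically for histopathology.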

The subject of data set [3] is HeLa. Put plainly: Induction of apoptosis in human HeLa cells assessed as cell membrane integrity loss, chromatin condensation and apoptotic body formation by measuring reduction in green fluorescence intensity at 0.5 uM measured after 24 hrs by AO/EB dual staining based fluorescence microscopy. Format: functional.
For data set [4], the system named is HeLa. The data set is described as follows: Induction of apoptosis in human HeLa cells assessed as upregulation of Bax protein expression at 0.5 uM measured after 24 hrs by western blot analysis. The class given is functional, cell-based. The gist of the method: (§2)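 HeLa cells were treated 24 h at 37 °C and lysed in buffer containing PMSF. Protein quantified by BCA, equal amounts separated by SDS-PAGE and transferred to nitrocellulose. Blocked in 5% milk, primary antibodies overnight at 4 °C, peroxidase secondary 2 h at 25 °C. Detection by chemiluminescence, β-actin as loading control.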

For data set [5], the system named is HeLa. Put plainly: Induction of cell cycle arrest in human HeLa cells assessed as accumulation at S phase at 0.5 uM measured after 24 hrs by propidium iodide/RNAse staining based flow cytometry (reference value: 27.8%). The class given is functional.
Data set [6] can be described thus: Toxicity in BALB/c nude mouse transfected with human HeLa cells assessed as heart damage at 30 mg/kg/day, iv for 21 days by H&E staining based immunohistochemistry. Format: organism-based. Particulars: in vivo, 504 h, time 21 day. The gist of the method: (§3)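 HeLa xenografts were grown s.c. in male BALB/c nude mice, which received i.v. tail-vein doses once daily for 21 days in Tween 80/saline vehicle, with saline controls. After 3 weeks the mice were sacrificed. Organs from one mouse per group were fixed in 4% paraformaldehyde, paraffin-embedded and sectioned. Sections were dewaxed, stained with Harris hematoxylin and eosin-phloxine, and examined microscopically for histopathologic changes.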

Data set [7] has as its system HeLa. The data set is described as follows: Induction of apoptosis in human HeLa cells assessed as upregulation of caspase-3 protein expression at 0.5 uM measured after 24 hrs by western blot analysis. The class given is functional, cell-based. The method in brief: as §2
Data set [8] relates to HUVEC. Put plainly: Cytotoxicity against HUVEC cells assessed as inhibition of cell proliferation measured after 72 hrs by MTT assay. Format: cell-based. Particulars: Homo sapiens. The method in brief:
(§4)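 Cells (A549, PC-3, HeLa, HUVEC) grown in DMEM with 10% FBS at 37 °C, 5% CO₂. Seeded at 5 × 10⁴ cells/well and allowed 24 h to attach, then exposed 72 h to a concentration series from DMSO stocks. MTT was added for 4 h and formazan dissolved in DMSO, read at 490 nm. Survival taken relative to untreated control. IC50 by Bliss method, three repeats.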

Data set [9] deals with HeLa. The data set is described as follows: Induction of apoptosis in human HeLa cells assessed as mitochondrial membrane potential dissipation at 0.5 uM incubated for 24 hrs by JC-1 staining based flow cytometry (reference value: 6.6%). The class given is functional.
The subject of data set [10] is HeLa. Put plainly: Induction of apoptosis in human HeLa cells assessed as down regulation of Bcl-2 protein expression at 0.5 uM measured after 24 hrs by western blot analysis. The class given is functional, cell-based. The method in brief:
as §2

A short description of data set [11]: Toxicity in BALB/c nude mouse transfected with human HeLa cells assessed as spleen damage at 30 mg/kg/day, iv for 21 days by H&E staining based immunohistochemistry. The note with it: in vivo, 504 h, time 21 day. Format: organism-based. The gist of the method:
as §3

Data set [12] has as its system HeLa. Put plainly: Antitumor activity against human HeLa cells xenografted in BALB/c mouse assessed as inhibition of tumor volume at 15 mg/kg/day, iv administered for 21 days by caliper analysis. Format: functional. Particulars: 504 h, time 21 day. The gist of the method: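 Male BALB/c nude mice, five weeks old, 18-22 g. Inoculated subcutaneously in the right armpit with 1 × 10⁷ HeLa cells/0.1 mL. At 120-150 mm³, randomized to four groups of five. Once-daily tail-vein injection for 21 days in Tween 80/physiological saline; controls received saline. Tumor volume measured every 2 days by caliper, V = AB²/2.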

Data set [13] is described as follows: Toxicity in BALB/c nude mouse transfected with human HeLa cells assessed as body weight changes at 30 mg/kg/day, iv for 21 days. The class given is organism-based. The note with it: in vivo, 504 h, time 21 day. The method in brief: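 Five-week-old male BALB/c nude mice (18-22 g) were inoculated s.c. in the right armpit with HeLa cells (1 × 10⁷ cells/0.1 mL/mouse). At a tumour volume of 120-150 mm³, mice were randomised, five per group. Dosing was i.v. via the tail vein once daily for 21 days, in Tween 80/physiological saline; controls got an equal volume of saline. Body weight was recorded every 2 days.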

The nature of data set [14]: Toxicity in BALB/c nude mouse transfected with human HeLa cells assessed as kidney damage at 30 mg/kg/day, iv for 21 days by H&E staining based immunohistochemistry. The class given is organism-based. Particulars: in vivo, 504 h, time 21 day. The method in brief:
as §3

For data set [15], the system named is HeLa. Put plainly: Inhibition of cell migration in human HeLa cells at 0.5 uM measured after 24 hrs by wound healing assay (reference value: 61%). Format: functional. The gist of the method: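 Confluent HeLa monolayers were scratched with a pipette tip and washed with ice-cold PBS. Incubated 24 h at 37 °C in DMEM/10% FBS containing compound. Wounds were photographed at 0 and 24 h and migration distance measured manually.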

Data set [16] can be described thus: Toxicity in BALB/c nude mouse transfected with human HeLa cells assessed as lung damage at 15 mg/kg/day, iv for 21 days by H&E staining based immunohistochemistry. The class given is organism-based. The note with it: in vivo, 504 h, time 21 day. The method in brief: as §1
In data set [17] the test system is HeLa. The data set is described as follows: Induction of cell cycle arrest in human HeLa cells assessed as accumulation at G1 phase at 0.5 uM measured after 24 hrs by propidium iodide/RNAse staining based flow cytometry (reference value: 61.5%). The class given is functional.
The nature of data set [18]: Toxicity in BALB/c nude mouse transfected with human HeLa cells assessed as lung damage at 30 mg/kg/day, iv for 21 days by H&E staining based immunohistochemistry. Format: organism-based. The note with it: in vivo, 504 h, time 21 day. The gist of the method:
as §3

Data set [19] relates to A549. Put plainly: Anticancer activity against human A549 cells assessed as inhibition of cell proliferation measured after 72 hrs by MTT assay. Particulars: A549, 72 h. Format: functional, cell-based. The method in brief: as §4
Data set [20] deals with HeLa. The data set is described as follows: Induction of intracellular reactive oxygen species generation in human HeLa cells at 0.5 uM measured after 24 hrs by DCFH-DA staining based flow cytometry (reference value: 6.47%). Format: functional.

Activity calls are given as the source filed them. No cut-off for these calls is given here.

With `COc1ccc(/C=C\c2cc(OC)c(OC)c(OC)c2)cc1OC(=O)c1cccc(Cn2cc(CCOC(=O)[C@H](N)Cc3cn(C)c4ccccc34)nn2)c1`, the inhibition result in [1] was “Dose-dependent effect”. Moreover, the Activity result in data set [2] is reported as “Non-Toxic”; in [5] it was 17.05%; in [6], “Non-Toxic”; in data set [9], 68.8%; in data set [11], “Non-Toxic”; in data set [13] it was “Non-Toxic”. Further, the Activity entry was “Non-Toxic” in data set [14]; “Non-Toxic” in data set [16]; 6.69% in data set [17]; “Non-Toxic” in data set [18]; 49.7% in data set [20]. The outcome in [3], in [4], in data set [7] and in [10] was Active. Besides, the IC50 worked out at 1520 nM in data set [8] and 220 nM in data set [19]. Further, in data set [12], the inhibition in vivo at 15 mg/kg/day turned out to be 50.7%. For the same molecule, in [15], testing at 0.5 µM gave an inhibition of 88%.

The values are drawn from ChEMBL document CHEMBL4680166, “Dual-functional conjugates improving cancer immunochemotherapy by inhibiting tubulin polymerization and indoleamine-2,3-dioxygenase” (Eur J Med Chem, 2020).
